Laboratory results reported in ChEMBL document CHEMBL2331364, “A synthetic dolastatin 10 analogue suppresses microtubule dynamics, inhibits cell proliferation, and induces apoptotic cell death” (J Med Chem, 2013).
pIC50: −log10 of the molar value. The source made the active and inactive calls. The calls are words filed in the database; no cut-off is given here.

Assays:
[1] = tested on: HeLa; assay: Induction of apoptosis in human HeLa cells assessed as caspase-3 activation at 30 nM after 24 hrs by Western blot analysis; assay type: functional, cell-based
Summary of the method: (§1)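 HeLa cells were treated with vehicle or 30 nM for 24 h and washed twice in PBS. Lysates were Western blotted with antibodies to JNK1, phospho-JNK, procaspase-3 and PARP.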

[2] = tested on: HeLa; assay: Induction of apoptosis in human HeLa cells assessed as activated JNK1 level at 30 nM after 24 hrs by Western blot analysis relative to control; assay type: functional, cell-based; summary of the method: as §1
[3] = tested on: HeLa; assay: Antimitotic activity in human HeLa cells assessed as increase in phosphohistone H3 (Ser10) positive cell population at 7 nM after 24 hrs by fluorescence microscopic analysis (reference value: 3 +/- 0.3 %); assay type: functional
[4] = tested on: HeLa; assay: Induction of mitotic microtubule depolymerization in human HeLa cells assessed as unorganized chromosomes at metaphase plate at 15 nM after 24 hrs by Hoechst 33258 dye-based fluorescence microscopy; assay type: cell-based
[5] = tested on: HeLa; assay: Induction of apoptosis in human HeLa cells assessed as apoptotic cells at 35 nM after 24 hrs by annexin V-FITC/propidium iodide staining-based FACS analysis; assay type: functional
Summary of the method: (§2)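 HeLa cells were exposed to 35 nM for 10 or 24 h, stained with annexin V and propidium iodide using a kit, and apoptotic cells were quantified by FACS. Nocodazole (700 nM) served as comparator.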

[6] = tested on: HeLa; assay: Cytotoxicity against human HeLa cells after 24 to 48 hrs by trypan blue assay; assay type: functional, cell-based
Summary of the method: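 Cells were seeded at 1 × 10^5 cells/mL, grown 24 h at 37 °C in 5% CO2, then given vehicle (0.1% DMSO) or 1–80 nM for a further 24 or 48 h. Attached plus floating cells were counted after trypan blue staining. Percent inhibition was plotted against concentration to give IC50. Average of three independent experiments.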

[7] = tested on: MCF7; assay: Inhibition of microtubule (unknown origin) dynamics in GFP-tubulin transfected human MCF7 cells assessed as microtubule rescue events at 15 nM by confocal laser scanning microscopy (reference value: 10 +/- 2 events/min); assay type: cell-based
Summary of the method: (§3)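 EGFP-tubulin-transfected MCF-7 cells grown in EMEM with 10% FBS at 37 °C in 5% CO2, exposed to 15 nM compound (DMSO vehicle) or vehicle. Individual microtubules were followed by time-lapse confocal laser scanning microscopy and life-history traces were recorded. Kinetic parameters were derived from these traces, 20 microtubules per condition. Significance was tested by one-way ANOVA.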

[8] = (§4) Inhibition of goat brain tubulin polymerization incubated for 20 mins prior to GTP addition measured for 30 mins by 90 degree light scattering-based fluorescence spectrophotometric method; set-up: species or system Capra hircus
Summary of the method: (§5)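 Goat brain tubulin (10 μM) was preincubated with compound (5 μM; or 1, 5, 7, 10 μM) in 1 M monosodium glutamate, 3 mM MgCl2, 1 mM EGTA, 25 mM Pipes pH 6.8 on ice for 20 min. GTP (1 mM) was then added and assembly followed by 90° light scattering at 400 nm for 30 min at 37 °C. Experiment run twice.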

[9] = species: Capra hircus; assay: as §4; summary of the method: as §5
[10] = tested on: HeLa; assay: Antiproliferative activity against human HeLa cells assessed as median dose after 24 hrs; assay type: functional
Summary of the method: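 HeLa cells treated for 24 h with each agent alone and in combinations. The median dose (Dm) was taken from the median dose plot, and combination index was computed as CI = (D)1/(Dx)1 + (D)2/(Dx)2.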

[11] = tested on: HeLa; assay: Induction of interphase microtubule depolymerization in human HeLa cells at 7 nM after 24 hrs by Hoechst 33258 dye-based fluorescence microscopy relative to control; assay type: cell-based
[12] = tested on: HeLa; assay: Inhibition of microtubule-kinetochore tension in human HeLa cells assessed as Mad2 accumulation at kinetochoric region at 15 to 45 nM after 24 hrs by Hoechst 33258 dye-based Hec1 staining assay; assay type: cell-based
[13] = tested on: HeLa; assay: Induction of apoptosis in human HeLa cells assessed as genomic DNA fragmentation at 7 to 30 nM after 40 hrs by ethidium bromide staining-based electrophoresis; assay type: functional, cell-based
[14] = tested on: HeLa; assay: Induction of mitotic microtubule depolymerization in human HeLa cells assessed as multipolar spindle formation at 30 nM after 24 hrs by Hoechst 33258 dye-based fluorescence microscopy; assay type: cell-based
[15] = tested on: HeLa; assay: Induction of apoptosis in human HeLa cells assessed as apoptotic cells at 35 nM after 10 hrs by annexin V-FITC/propidium iodide staining-based FACS analysis; assay type: functional; summary of the method: as §2
[16] = tested on: HeLa; assay: Inhibition of mitosis in human HeLa cells assessed as mitotic index ratio at 7 nM after 48 hrs by Hoechst 33258 DNA staining assay (reference value: 3); assay type: functional
Summary of the method: (§6)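 HeLa cells were treated with vehicle or 7, 15 or 30 nM compound for 24 or 48 h. DNA was stained with Hoechst 33258, and mitotic cells were counted by fluorescence microscopy to give the mitotic index, compared against vehicle-treated cells.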

[17] = tested on: Tubulin (Capra hircus); assay: Inhibition of goat brain microtubule GTPase activity using GTP as substrate assessed as reduction of inorganic phosphate release at 5 uM incubated for 10 mins prior to substrate addition measured after 10 mins by ammonium molybdate malachite green assay relative to control
[18] = tested on: HeLa; assay: Induction of apoptosis in human HeLa cells assessed as late apoptotic cells at 30 nM after 24 hrs by annexin V/propidium iodide staining-based FACS flow cytometry; assay type: functional, cell-based
Summary of the method: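 HeLa cells were grown with vehicle (0.1% DMSO) or 7, 15 and 30 nM for 24 h and stained with an annexin V/propidium iodide kit. Stage was scored as annexin V-positive with weak PI (early/mid) or positive for both (late).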

[19] = tested on: MCF7; assay: Induction of mitotic microtubule depolymerization in human MCF7 cells at 15 nM after 48 hrs by Hoechst 33258 dye-based fluorescence microscopy; assay type: cell-based
[20] = tested on: MCF7; assay: Inhibition of microtubule (unknown origin) dynamics in GFP-tubulin transfected human MCF7 cells assessed as decrease in microtubule catastrophe frequency at 15 nM by confocal laser scanning microscopy relative to control; assay type: cell-based
Summary of the method: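 EGFP-tubulin transfected MCF-7 cells were treated with vehicle or 15 nM, and individual microtubules were tracked by confocal laser scanning microscopy, 20 microtubules per condition. Life-history parameters were derived as previously described. Significance was tested by one-way ANOVA.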

[21] = tested on: HeLa; assay: Inhibition of mitosis in human HeLa cells assessed as mitotic index ratio at 15 nM after 48 hrs by Hoechst 33258 DNA staining assay (reference value: 3); assay type: functional; summary of the method: as §6
[22] = tested on: HeLa; assay: Induction of apoptosis in human HeLa cells assessed as caspase-3 dependent PARP cleavage at 30 nM after 24 hrs by Western blot analysis; assay type: functional, cell-based; summary of the method: as §1
[23] = tested on: HeLa; assay: Induction of mitotic microtubule depolymerization in human HeLa cells at 15 nM after 24 hrs by Hoechst 33258 dye-based fluorescence microscopy; assay type: cell-based
[24] = tested on: HeLa; assay: Antimitotic activity in human HeLa cells assessed as increase in phosphohistone H3 (Ser10) positive cell population at 30 nM after 24 hrs by fluorescence microscopic analysis (reference value: 3 +/- 0.3 %); assay type: functional
[25] = tested on: MCF7; assay: Inhibition of microtubule (unknown origin) dynamics in GFP-tubulin transfected human MCF7 cells assessed as microtubule pause time at 15 nM by confocal laser scanning microscopy (reference value: 35 +/- 8 %); assay type: cell-based; set-up: scale not given: the % may be the effect or the level left; summary of the method: as §3
[26] = tested on: MCF7; assay: Inhibition of microtubule (unknown origin) dynamics in GFP-tubulin transfected human MCF7 cells assessed as microtubule shortening time at 15 nM by confocal laser scanning microscopy (reference value: 27 +/- 8 %); assay type: cell-based; set-up: scale not given: the % may be the effect or the level left; summary of the method: as §3

CC[C@H](C)[C@@H]([C@@H](CC(=O)NC[C@H]1O[C@H](C(=O)NCCc2ccccc2)[C@@H](OC)[C@@H]1OC)OC)N(C)C(=O)[C@@H](NC(=O)[C@@H](NC)C(C)C)C(C)C
Activity [1]: Active
Activity [2]: Active
Activity [3]: 6.6%
Activity [4]: Active
Activity [5]: 65.3%
pIC50 [6]: 8.17
Activity [7]: 12 min⁻¹
pIC50 [8]: 5.22
inhibition [9]: Dose-dependent effect
Activity [10]: 8.9 nM
Activity [11]: inactive
Activity [12]: Active
Activity [13]: Active
Activity [14]: Active
Activity [15]: 22.4%
Ratio [16]: 7.5
inhibition [17]: 42%
Activity [18]: Active
Activity [19]: Active
inhibition [20]: 32%
Ratio [21]: 11
Activity [22]: Active
Activity [23]: Active
Activity [24]: 14%
Activity [25]: 59%
Activity [26]: 19%
